# This is a sample that favours compounds with a hit; in the whole collection about 2.3% have one here.
# OXTR agonist: human OXTR agonism | 320,000 tested, 0.32% active | activation, % at 3 µM | CHO-OTR cells, Fluo-8 calcium fluorescence; normalized: DMSO 0%, oxytocin 100% | P30559;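 active means activation above the mean of all tested compounds plus 3 SD, cutoff set per screening run, cut at about 20% in these data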;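 further: peak over basal fluorescence ratio from a 100 s FLIPR kinetic read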
# Target sequence (P30559 whole entry, looked up): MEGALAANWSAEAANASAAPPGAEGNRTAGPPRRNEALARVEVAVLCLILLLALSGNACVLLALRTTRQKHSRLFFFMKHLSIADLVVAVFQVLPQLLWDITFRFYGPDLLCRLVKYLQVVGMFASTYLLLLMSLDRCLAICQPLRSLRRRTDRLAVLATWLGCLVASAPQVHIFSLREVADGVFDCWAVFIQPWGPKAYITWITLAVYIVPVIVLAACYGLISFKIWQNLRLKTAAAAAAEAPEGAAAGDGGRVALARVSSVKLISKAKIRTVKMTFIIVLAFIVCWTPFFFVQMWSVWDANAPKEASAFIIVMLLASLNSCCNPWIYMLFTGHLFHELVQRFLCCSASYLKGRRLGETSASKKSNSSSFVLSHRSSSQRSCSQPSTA
# V1aR counter: counter-screen for oxytocin receptor agonists: human V1a receptor agonists; P37288; CHO-V1R cells, Fluo-8 calcium fluorescence, agonist mode; 0% DMSO, 100% 3 nM vasopressin; activation, % at 3 µM; 320,000 tested, 0.25% active; AID 2797;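 active means activation above the mean activation of all tested compounds plus 3 SD, per screening run, cut at about 20% in these data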;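 further: signal is peak over basal fluorescence ratio across a 100 second FLIPR read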
# TAAR1 antagonist: human TAAR1 antagonism. inhibition, % at 3 µM. Q96RJ0. 360,000 tested, 1.5% active. CHO RD-HGA16 TAAR1, Fluo-8 calcium fluorescence, antagonist. AID 624466;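 active means inhibition above a per-plate cutoff, the mean inhibition of test compounds on that plate plus 3 SD, cut at about 49% in these data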
# Target sequence (Q96RJ0 whole entry, looked up): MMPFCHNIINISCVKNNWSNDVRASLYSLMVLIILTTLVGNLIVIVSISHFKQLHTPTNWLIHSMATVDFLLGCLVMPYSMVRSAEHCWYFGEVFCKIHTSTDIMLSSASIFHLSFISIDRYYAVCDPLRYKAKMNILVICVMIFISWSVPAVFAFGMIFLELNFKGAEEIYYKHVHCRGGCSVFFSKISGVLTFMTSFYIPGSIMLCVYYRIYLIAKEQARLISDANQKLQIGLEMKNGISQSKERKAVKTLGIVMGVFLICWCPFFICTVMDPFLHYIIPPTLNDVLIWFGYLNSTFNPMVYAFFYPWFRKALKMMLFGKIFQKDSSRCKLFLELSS
#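 Assay system: CHO-derived RD-HGA16 cells stably expressing human TAAR1 plus Gα16. Timing: 140 s kinetic read after compound, 140 s after agonist. Technique: kinetic Fluo-8 calcium fluorescence measurement. Measure: % inhibition of agonist calcium response.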
# TAAR1 agonist: agonists of human TAAR1 | Q96RJ0 | CHO RD-HGA16 TAAR1, Fluo-8 calcium fluorescence; vehicle wells 0%, saturating PEA agonist 100% | activation, % at 3 µM | 360,000 tested, 0.99% active | AID 624467;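 active means activation above the mean activation of all test compounds in the run plus 3 SD, cut at about 38% in these data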
#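 Test system: RD-HGA16 (CHO) cells co-expressing Gα16 and hTAAR1 / Benchmarks: DMSO vehicle as 0%, PEA at EC100 as 100% / Repeats: no replicates (n 1) / Measure: % activation from peak over basal fluorescence ratio, DMSO-to-PEA scaled / Timing: 17-24 h plating, Fluo-8 75 min 37 °C, 30 min RT / Technique: kinetic Fluo-8 calcium fluorescence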
# OXTR potentiate: potentiators of human oxytocin receptor. P30559. CHO-OTR cells, Fluo-8 calcium fluorescence, potentiator mode; 0% = oxytocin EC15, 100% = EC100. activation, % at 3 µM. 320,000 tested, 0.061% active;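 active means activation above that plate's cutoff, the mean activation of tested compounds plus 3 SD, cut at about 6.6% in these data, passing the limit was not always enough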
#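 Assay system: CHO cell line stably expressing human OTR. Reagent: EC15 oxytocin agonist. Dosing: single dose, 3.0 µM nominal final compound concentration. Timing: compound 6 min at room temperature before oxytocin, 100 s read. Signal: kinetic Fluo-8 calcium fluorescence. Controls: oxytocin EC15 low and EC100 high.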
# TAAR1 nonsel count: counter-screen for TAAR1 antagonists: nonselective antagonists; 2,400 tested, 77% active; shares compounds with TAAR1 antagonist; inhibition, % at 3 µM; counterscreen cell line, calcium fluorescence, antagonist mode; in the data active means inhibition above about 22%;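 further: CHO-Ga16 host cells stimulated with ATP at an EC80 level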
# TAAR1 antag conf: confirmation of human TAAR1 antagonists. shares compounds with TAAR1 antagonist. TAAR1-expressing cells, fluorescence antagonist read-out. inhibition, % at 3 µM. 2,400 tested, 40% active. AID 651785; in the data active means inhibition above about 49%;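 further: CHO-Ga16 host cells challenged with agonist PEA near its EC80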
# Ga16 nonsel ag: counter-screen for TAAR1 antagonists: nonselective Ga16 agonists | 2,400 tested, 18% active | shares compounds with TAAR1 antagonist | AID 651953 | Ga16-expressing cells, calcium fluorescence, agonist counterscreen | activation, % at 3 µM; in the data active means activation above about 12%
# TAAR1 ag counter: counter-screen for human TAAR1 antagonists: TAAR1 agonists. 2,400 tested, 2% active. activation, % at 3 µM. shares compounds with TAAR1 antagonist. hTAAR1 cell line, fluorescence activation, agonist mode; in the data active means activation above about 37%;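 further: CHO cells stably expressing TAAR1 with calcium dye readout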
# A number is an active result; 0 = inactive; - = no result shown.
SMILES,OXTR agonist,V1aR counter,TAAR1 antagonist,TAAR1 agonist,OXTR potentiate,TAAR1 nonsel count,TAAR1 antag conf,Ga16 nonsel ag,TAAR1 ag counter
CC(C)OCCCN1C=C2C(=O)C(C)(OC(=O)CCc3ccccc3)C(=O)C=C2C=C1c1ccc(C#N)cc1 (centres undefined),0,0,0,0,0,-,-,-,-
COC(=O)[C@H](CC(C)C)NC(=O)Cn1cnc2c(SC)nc(N)nc21,0,0,0,0,0,-,-,-,-
O=C(O)C1CCCCN1C(=O)c1cc2c(s1)CCCCC2 (centres undefined),0,0,0,0,0,-,-,-,-
CCN(CC)C(=O)c1ncn2c1C(=O)NC[C@H]2C,-,-,0,0,-,-,-,-,-
COc1cccc(/C=N/N2C(=O)CSC2=S)c1O,0,0,0,0,0,-,-,-,-
O=C1C=C(c2ccc(F)cc2OCc2ccccc2)C[C@@H](c2ccc(F)cc2)C1,0,0,0,0,0,-,-,-,-
CC(C)(C)NC(=O)C(=O)NNC(=O)c1cccc([N+](=O)[O-])c1,0,0,0,0,0,-,-,-,-
CC(=O)C1=C(C)NC(=S)NC1c1ccc(F)cc1 (centres undefined),-,-,0,0,-,-,-,-,-
CCc1ccc(/C=N/Nc2ncnc3nc[nH]c23)cc1,0,0,0,0,0,-,-,-,-
COc1ccc(CNn2c(C)nc3ccccc3c2=O)cc1,0,0,0,0,0,-,-,-,-
CCCOC(=O)c1c(-c2ccc(OC)cc2)oc2ccc(-c3ccc(OC)nc3)cc12,0,0,-,-,0,0,-,0,-
O=C(Nc1cccc(-c2ccc(N3CCOCC3)nn2)c1)c1ccc([N+](=O)[O-])cc1,0,0,0,0,0,-,-,-,-
Cc1cc2cc(CCNC(=O)C(=O)c3c[nH]c4ccccc34)c(=O)[nH]c2cc1C,0,0,65,0,0,30,0,0,0
COc1ccccc1-c1cc(C(=O)N2CCN(S(=O)(=O)c3ccc(C)cc3)CC2)[nH]n1,0,0,74,0,0,31,0,0,0
CCOc1ccc(NC(=O)CN(C)C(=O)c2cc(-c3ccncc3)nc3ccccc23)cc1OCC,0,0,67,0,0,30,0,0,0
CCOc1ccc(C(C(=O)NCC2CCCO2)N(Cc2ccccc2)C(=O)c2snc(C(N)=O)c2N)cc1 (centres undefined),0,0,57.0,0,0,35.3,56.7,12.1,0
CC(C)(C)c1ccc(C#C[C@@H]2C=C[C@H](O)[C@@H](COC(=O)Nc3ccccc3)O2)cc1,-,-,50.7,0,-,25.7,0,0,0
Cc1ccc(-c2[nH]ncc2/C=N/n2c(COc3ccccc3)nc3ccccc3c2=O)cc1,0,0,66,0,0,33,53,0,0
CCN(CC)C(=O)c1[nH]cnc1C(=O)NCC(=O)OCc1ccccc1,0,0,70.8,0,0,25.2,52.4,0,0
COc1ccc(N=C(N)SCc2ccccn2)cc1,0,0,0,0,0,-,-,-,-
O=C(COC(=O)c1cc[n+]([O-])cc1)Nc1ccccc1Sc1ccccc1,0,0,105,0,0,0,0,0,0
C#CCOCCOCCOCCNc1nc(N2CCN(C(=O)[C@H](CCCN=C(N)N)n3cc(C(N)[C@@H](C)CC)nn3)CC2)nc(N2CCN(C(=O)[C@H](CCCCN)n3cc([C@@H](N)[C@H](C)CC)nn3)CC2)n1 (some centres undefined),0,0,109,0,0,0,0,0,0
O=C(NCCc1ccc(F)cc1)c1ccc(S(=O)(=O)N2CCCC2)cc1,0,0,0,0,0,-,-,-,-
O=C(Nc1ccc(-c2nc3ccccc3[nH]2)cc1)c1ccccc1NS(=O)(=O)c1ccc(F)cc1,0,0,78,0,0,42,0,0,0
O=C1C(NS(=O)(=O)c2cccs2)=C(N2CCN(Cc3ccccc3)CC2)C(=O)c2ccccc21,0,0,70.8,0,0,30.0,48.7,0,0
SMILES,OXTR agonist,V1aR counter,TAAR1 antagonist,TAAR1 agonist,OXTR potentiate,TAAR1 nonsel count,TAAR1 antag conf,Ga16 nonsel ag,TAAR1 ag counter
Cc1cc([N+](=O)[O-])c2c(c1C)C1C=CCC1C(c1ccccn1)N2 (centres undefined),0,0,-,-,0,-,-,-,-
COCCNC(=O)/C(C#N)=C/c1ccc(N2CCOCC2)o1,0,0,0,0,0,-,-,-,-
COC(=O)CNC(c1ccccc1)c1cc(Cl)ccc1NC(=O)c1cccc(Cl)c1 (centres undefined),0,0,87,0,0,0,0,0,0
CCOC(=O)Cc1csc(NC(=O)c2cc(-c3ccncc3)nc3ccccc23)n1,0,0,63.6,0,0,33.3,50.1,0,0
O=C(Nc1cccc(C(=O)Nc2ccc(Br)cc2)c1)c1ccccc1,0,0,76,0,0,44,57,0,0
CN(Cc1ccccc1)C(=O)c1cccc(NC(=O)Cc2cccc([N+](=O)[O-])c2)c1,0,0,65,0,0,26,0,0,0
[O-][n+]1nc2ccccc2c2ccccc21,-,-,0,0,-,-,-,-,-
Cc1cccc(C)c1-n1nnnc1C(c1ccnc2ccccc12)N1CCN(C/C=C/c2ccccc2)CC1 (centres undefined),-,-,0,0,-,-,-,-,-
C=CCn1c(SCC(=O)O)nc2sc(CC)cc2c1=O,0,0,0,0,0,-,-,-,-
O=C(CN1C(=O)NC2(CCCC2)C1=O)Nc1nc(-c2ccc(F)cc2)cs1,0,0,51,0,0,23,0,0,0
CCc1ccc([C@H]2C[C@H]3[C@H]4C(=O)N(c5ccccc5)C(=O)[C@H]4CC(=O)[C@@H]3CN2S(=O)(=O)c2ccc(C)cc2)cc1,-,-,0,0,-,-,-,-,-
O=c1c(/C=N\NS(=O)(=O)c2ccccc2)coc2ccc(Cl)cc12,0,0,59,0,0,26,49,0,0
Cc1ccc(-c2nc(N/N=C/c3ccncc3)c3ccccc3n2)cc1,0,0,57,0,0,27,0,0,0
CN(Cc1cnn(C)c1)C(=O)c1cc(COc2c(F)cccc2F)on1,0,0,105,0,0,0,0,0,0
CCN(C(=O)CCS(=O)(=O)c1cccc2nonc12)c1ccc(F)cc1,0,0,0,0,0,-,-,-,-
O=C(CSc1nnc(Cc2cccs2)n1CCc1ccccc1)N1CCCc2ccccc21,0,0,57,0,0,22,58,0,0
COC(=O)C1=C(C)N(Cc2ccc(Cl)cc2)C(=S)NC1c1cccc(OC)c1 (centres undefined),-,-,51,0,-,0,0,0,0
C[C@H](CO)N1C[C@H](C)[C@@H](CN(C)C(=O)Nc2ccc3c(c2)OCO3)Oc2c(NC(=O)Nc3ccc4c(c3)OCO4)cccc2C1=O,0,0,69.4,0,0,31.4,53.1,0,0
c1ccc2c(c1)OCC(CNCC1COc3ccccc3O1)O2 (centres undefined),0,0,0,0,0,-,-,-,-

# From PubChem BioAssay
